From ChEMBL document CHEMBL4382252, “1,4-Benzodioxane Lignans: An Efficient, Asymmetric Synthesis of Flavonolignans and Study of Neolignan Cytotoxicity and Antiviral Profiles” (J Nat Prod, 2018) come the findings set out here.

A short description of series [1]: (§1) Cytotoxicity against human Huh7.5.1 cells after 72 hrs by ATPlite assay. The class given is cell-based. Particulars: Huh7.5.1 cells. Put shortly: (§2)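 Compounds in DMSO added to cells at a range of concentrations. ATP measured by ATPlite after 72 h. DMSO held at 0.5% final in all wells, including controls. Triplicate per concentration. CC50 obtained by log-transforming doses and fitting a variable-slope four-parameter regression.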
In general terms: ATP-based viability assays read luminescence as a measure of living cells.

Another series relates to Hepatitis C virus. Kind of series: Antiviral activity against HCV JFH-1 infected in human Huh7.5.1 cells assessed as reduction in NS3/NS5A expression by Western blot analysis. The class given is functional, organism-based, Hepacivirus hominis. Put shortly: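 Huh7.5.1 human hepatoma cells infected with HCV (JFH-1) at MOI 0.05 for 5 h; inoculum then replaced with fresh medium containing compound, three concentrations each. DMSO solvent control ≤0.5% final. Lysates run on SDS-PAGE and Western blotted for NS3 and NS5A, reprobed for actin as loading control. IC50 estimated from pixel intensity of viral protein bands.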
On the technique in general: A western blot detects proteins with antibodies after separation by electrophoresis.

The nature of series [2]: Selectivity index, ratio of CC50 for human Huh7.5.1 cells to IC50 for HCV JFH1 infected in human Huh7.5.1 cells. The class given is toxicity, cell-based. Particulars: for selectivity ratio: Huh7.5.1 cells, HCV JFH1-infected Huh7.5.1 cells, read-out: Ratio CC50/IC50.
For a further series, the system named is Huh7.5.1. Described as §1. The class given is cell-based. Particulars: huh7.5.1, 72 h. The method, boiled down: as §2
Setting [3] is: Hepatitis C virus, JFH-1, Huh-7.5.1.

pIC50: −log10 of the molar value. Where only a bound is given, the exact number is not on record here.

For orientation: CC50 means the concentration that lowers cell viability or growth by half. A lower CC50 goes with greater toxicity to the cells. What is called pIC50 is the negative decadic logarithm of the IC50, by convention in mol/L. For `COc1cc([C@H]2Oc3cc(/C=C/CO)cc(OC)c3O[C@@H]2CO)cc(OC)c1O`, the CC50 at 72 h in series [1] amounted to 464 µM. Besides, the negative-log IC50 (pIC50) with Hepatitis C virus (setting [3]) was 3.70. Besides, in series [2], the selectivity ratio came to 2.32.
Taken in the same sequence, the figures for `COc1cc([C@H]2Oc3cc(/C=C/CO)cc(OC)c3O[C@@H]2C)cc(OC)c1OC` were 129 µM, 4.30 and 2.57.
Consider `COc1cc([C@H]2Oc3cccc(OC)c3O[C@@H]2C)cc(OC)c1OC`, for which, in series [1], the CC50 at 72 h was 50.2 µM. Also, the pIC50 with Hepatitis C virus (setting [3]) was 4.40. For the same compound, the selectivity ratio in series [2] came out at 1.25.
In series [1], `C=CCc1cc(OC)c2c(c1)O[C@H](c1cc(OC)c(OC)c(OC)c1)[C@@H](C)O2` gave a CC50 at 72 h of 36.2 µM. The pIC50 with Hepatitis C virus (setting [3]) is 4.52. Also, the selectivity ratio in series [2] turned out to be 1.21.
Taken in the same sequence, the figures for `C=CCc1cc(OC)c2c(c1)O[C@H](c1ccc3c(c1)OCO3)[C@@H](C)O2` were > 125 µM, 4.70 and > 6.25.
The matching figures for `COc1cc([C@H]2Oc3cc(/C=C/C=O)cc(OC)c3O[C@@H]2C)cc(OC)c1OC`: 47.6 µM, 4.60 and 1.91.
The matching figures for `COc1cc(C2Oc3cc([C@H]4Oc5cc(O)cc(O)c5C(=O)[C@@H]4O)ccc3OC2CO)ccc1O` (stereo not given in full) [SILIBININ]: 80 µM, 4.22 and 1.33.
Regarding `COc1cc([C@H]2Oc3cc([C@H]4Oc5cc(O)cc(O)c5C(=O)[C@@H]4O)ccc3O[C@@H]2CO)ccc1O` [SILYBIN A], in series [1], it took 80 µM to reach half-maximal cytotoxicity (CC50 at 72 h). The pIC50 in the series on Hepatitis C virus (setting [3]) was 4.30. For the same compound, the selectivity ratio in series [2] came to 1.6.
Taken in the same sequence, the figures for `COc1cc([C@@H]2Oc3cc([C@H]4Oc5cc(O)cc(O)c5C(=O)[C@@H]4O)ccc3O[C@H]2CO)ccc1O` [SILYBIN B] were 68.7 µM, 4.30 and 1.37.
The compound SILYMARIN had a cytotoxic concentration (CC50) in the series with Huh7.5.1 of 100 µM. Moreover, in the series on Hepatitis C virus, the negative logarithm of the IC50 (pIC50) is 4.10. Besides, in series [2], the “Ratio CC50/IC50” value was determined as 1.25.
